We go through eleven molecules from ChEMBL document CHEMBL4373680, “Small antibacterial molecules highly active against drug-resistant Staphylococcus aureus” (Medchemcomm, 2019).

≈ marks a conversion by molar mass, not a printed value. Calls of active or inactive are those of the source. No cut-off for these calls is given here.

In series [1] the test system is Pseudomonas aeruginosa. The series is described as follows: Antibacterial activity against Pseudomonas aeruginosa MTCC 424 after 24 hrs by tecan plate reader analysis. The class given is functional. Particulars: MTCC 424, 24 h. The gist of the method:
(§1)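 Broth microdilution MIC. Glycerol stocks grown on MacConkey agar 24 h at 37 °C, then a single colony in nutrient broth 6 h to mid-log (~10⁸ CFU/mL). Cells diluted to 10⁵ CFU/mL in Mueller Hinton broth and added to two-fold compound dilutions. Incubated 24 h at 37 °C, OD600 read. Triplicate wells, experiment run twice.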

The nature of series [2]: Hemolytic activity in human erythrocytes after 1 hr. The class given is ADME, cell-based, Erythrocyte. In short, it runs like this: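 Heparinized donor blood. Erythrocytes washed three times in PBS and resuspended to 5 vol%, then mixed 3:1 with compound serially diluted in water. Incubated 1 h at 37 °C and centrifuged. Supernatant A540 read; % hemolysis relative to water and 0.1 vol% Triton-X controls.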

Series [3] deals with Escherichia coli. Briefly: Antibacterial activity against Escherichia coli MTCC 443 after 24 hrs by tecan plate reader analysis. The class given is functional. Particulars: MTCC 443, 24 h. In short, it runs like this: as §1
For series [4], the system named is Acinetobacter baumannii. The series is described as follows: Antibacterial activity against Acinetobacter baumannii MTCC 1425 after 24 hrs by tecan plate reader analysis. The class given is functional. Particulars: MTCC 1425, 24 h. The gist of the method: as §1
Series [5] concerns Staphylococcus aureus. Briefly: Antibacterial activity against methicillin-resistant Staphylococcus aureus ATCC 33591 after 24 hrs by tecan plate reader analysis. The class given is functional. As to conditions: ATCC 33591, 24 h. In short, it runs like this: (§2)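 Colony grown 24 h on NB agar at 37 °C, then 6 h in nutrient broth to mid-log (10⁸ CFU/mL by drop plating), diluted to 10⁵ CFU/mL in Mueller Hinton broth; added 9:1 to two-fold serial compound dilutions in MHB. Incubated 24 h, 37 °C; OD600 read. Triplicate per concentration, experiment run twice; MIC taken from the range of triplicate OD values.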

Series [6] concerns Klebsiella pneumoniae. The series is described as follows: Antibacterial activity against Klebsiella pneumoniae ATCC 700603 after 24 hrs by tecan plate reader analysis. The class given is functional. As to conditions: Klebsiella pneumoniae, 700603, 24 h. In short, it runs like this:
as §1

Series [7] relates to Staphylococcus aureus. The series is described as follows: Antibacterial activity against methicillin-resistant Staphylococcus aureus R3545 clinical isolate after 24 hrs by tecan plate reader analysis. The class given is functional. Particulars: R3545, 24 h. The gist of the method:
as §2

The subject of series [8] is Staphylococcus aureus. The series is described as follows: Antibacterial activity against methicillin-resistant Staphylococcus aureus R3890 clinical isolate after 24 hrs by tecan plate reader analysis. The class given is functional. As to conditions: R3890, 24 h. The gist of the method:
as §2

In series [9] the test system is Staphylococcus aureus. Briefly: Antibacterial activity against methicillin-resistant Staphylococcus aureus R3889 clinical isolate after 24 hrs by tecan plate reader analysis. The class given is functional. Particulars: R3889, 24 h. The gist of the method: as §2
A short description of series [10]: Selectivity index, ratio of HC50 for human erythrocytes to MIC for Escherichia coli MTCC 443. The class given is toxicity. Particulars: read-out: Selectivity Index.
Series [11] deals with Staphylococcus aureus. Briefly: Antibiofilm activity against Staphylococcus aureus R3545 assessed as reduction in biofilm biomass at 32 ug/ml incubated for 24 hrs followed by plating on agar plate for 24 hrs by crystal violet staining assay relative to control. The class given is functional. Particulars: R3545, 24 h. In short, it runs like this:
(§3)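 Biofilms grown 24 h static at 37 °C on coverslips (10⁵ CFU/mL in nutrient broth, 1% glucose, 1% NaCl) and treated 24 h, then PBS-washed, air-dried 10–15 min, stained with 0.1% w/v crystal violet 5–10 min, washed, dye recovered in 95% ethanol; OD 522 nm read. Run twice, mean with standard deviation.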

The test system of series [12] is Staphylococcus aureus. The series is described as follows: Bactericidal activity against metabolically inactive stationary phase methicillin-resistant Staphylococcus aureus R3545 assessed as reduction in bacterial colony formation at 32 ug/ml incubated for 6 hrs followed by plating on agar plate for 24 hrs by visual counting analysis. The class given is functional, organism-based.

In series [13] the test system is Staphylococcus aureus. Briefly: Antibacterial activity against vancomycin-resistant Staphylococcus aureus clinical isolate 4 after 24 hrs by tecan plate reader analysis. The class given is functional. Particulars: clinical isolate 4, 24 h. In short, it runs like this:
as §2

For series [14], the system named is Staphylococcus aureus. The series is described as follows: Antibiofilm activity against Staphylococcus aureus ATCC 33591 assessed as reduction in biofilm biomass at 32 ug/ml incubated for 24 hrs followed by plating on agar plate for 24 hrs by crystal violet staining assay relative to control. As to conditions: ATCC 33591, 24 h. The class given is functional. The gist of the method:
as §3

In series [15] the test system is Staphylococcus aureus. The series is described as follows: Bactericidal activity against metabolically inactive stationary phase methicillin-resistant Staphylococcus aureus ATCC 33591 assessed as reduction in bacterial colony formation at 32 ug/ml incubated for 6 hrs followed by plating on agar plate for 24 hrs by visual counting analysis. The class given is functional, organism-based.

Series [16] relates to Staphylococcus aureus. The series is described as follows: Antibacterial activity against vancomycin-resistant Staphylococcus aureus clinical isolate 1 after 24 hrs by tecan plate reader analysis. The class given is functional. As to conditions: clinical isolate 1, 24 h. In short, it runs like this:
as §2

In general, MIC refers to the lowest concentration found to suppress growth. Higher therefore signals a need for much substance. For orientation: HC50 means the concentration that lyses half of the red blood cells. High values mean less damage to red cells, low ones more damage to red cells. On to `CCCCCCCCCCNC(=O)C[N+](C)(CCO)CCCCCCCC[N+](C)(CCO)CC(=O)NCCCCCCCCCC.[Br-].[Br-]` (stereo unspecified), for which the MIC is 4 µg/mL in [1]; 1 µg/mL in series [3]; 1 µg/mL in series [4]; 0.5 µg/mL in series [5]; 2 µg/mL in series [6]. For the same molecule, in series [2], the HC50 at 1 h was 25 µg/mL.
For the molecule `COc1cccc(OC)c1C(=O)N[C@@H]1C(=O)N2[C@@H]1SC(C)(C)[C@@H]2C(=O)O` [METHICILLIN], the MIC in series [7] was 16 to 32 µg/mL (≈ 42.1 to 84.1 µM); in series [8], above 32 µg/mL; in series [9], 16 to 32 µg/mL (≈ 42.1 to 84.1 µM); in series [5], above 32 µg/mL.
As for `CCCCCCCCCCCCNC(=O)C[N+](C)(CCO)CCCCCC[N+](C)(CCO)CC(=O)NCCCCCCCCCCCC.[Br-].[Br-]` (stereo unspecified), the MIC in series [1] is 128 to 256 µg/mL; in series [3], 8 µg/mL; in [4] it was 4 µg/mL; in series [5] it was 1 to 2 µg/mL; in [6], 128 µg/mL. In series [2], this molecule displayed an HC50 at 1 h of 31 µg/mL.
On to `CCCCCCNC(=O)C[N+](C)(CCO)CCCCCC[N+](C)(CCO)CC(=O)NCCCCCC.O=C([O-])C(F)(F)F.O=C([O-])C(F)(F)F` (stereo unspecified), for which the MIC is above 256 µg/mL in series [1]; above 256 µg/mL in [3]; above 256 µg/mL in series [4]; 256 µg/mL in [5]; above 256 µg/mL in series [6]. This molecule also gave an HC50 at 1 h in [2] above 1020 µg/mL.
With `CCCCCCNC(=O)C[N+](C)(CCO)CCCCCCCCCC[N+](C)(CCO)CC(=O)NCCCCCC.O=C([O-])C(F)(F)F.O=C([O-])C(F)(F)F` (stereo unspecified), the minimal inhibitory concentration (MIC) in [1] was 256 µg/mL; in series [3], 8 µg/mL; in series [4] it was 256 µg/mL; in series [5], 8 µg/mL; in series [6], above 256 µg/mL. The selectivity ratio in [10] stood at 125. The molecule also showed an HC50 at 1 h in series [2] above 1020 µg/mL.
As to `CCCCCCCCNC(=O)C[N+](C)(CCO)CCC[N+](C)(CCO)CC(=O)NCCCCCCCC.[Br-].[Br-]` (stereo unspecified), the minimal inhibitory concentration (MIC) in series [1] was 8 µg/mL; in [3] it was 16 µg/mL; in [4] it was 32 µg/mL; in [5], 2 µg/mL; in [6], 32 µg/mL. In series [2], this molecule returned an HC50 at 1 h of 178 µg/mL.
In general, inhibition refers to the drop in the measured response relative to a control, in per cent. Take `CN[C@H](CC(C)C)C(=O)N[C@H]1C(=O)N[C@@H](CC(N)=O)C(=O)N[C@H]2C(=O)N[C@H]3C(=O)N[C@H](C(=O)N[C@H](C(=O)O)c4cc(O)cc(O)c4-c4cc3ccc4O)[C@H](O)c3ccc(c(Cl)c3)Oc3cc2cc(c3O[C@@H]2O[C@H](CO)[C@@H](O)[C@H](O)[C@H]2O[C@H]2C[C@](C)(N)[C@H](O)[C@H](C)O2)Oc2ccc(cc2Cl)[C@H]1O` [VANCOMYCIN]: the inhibition at 32 µg/mL in series [11] and in [14] was 10% in each case. Besides, the result in series [12] and in series [15] was inactive. The results for the minimum inhibitory concentration (MIC) in series [13], in series [5] and in series [16] were 512 µg/mL (≈ 353 µM), 0.5 to 1 µg/mL (≈ 0.345 to 0.69 µM) and 512 µg/mL (≈ 353 µM), respectively.
For the molecule `CCCCCCNC(=O)C[N+](C)(CCO)CCC[N+](C)(CCO)CC(=O)NCCCCCC.O=C([O-])C(F)(F)F.O=C([O-])C(F)(F)F` (stereo unspecified), the MIC in [1] is above 256 µg/mL; in [3], above 256 µg/mL; in series [4], above 256 µg/mL; in [5], 256 µg/mL; in series [6] it was above 256 µg/mL. This molecule returned a 50% haemolytic concentration (HC50) at 1 h in series [2] above 1020 µg/mL.
Take `CCCCCCCCCCCCNC(=O)C[N+](C)(CCO)CCCCCCCCCC[N+](C)(CCO)CC(=O)NCCCCCCCCCCCC.[Br-].[Br-]` (stereo unspecified): the MIC was 64 to 128 µg/mL in series [1]; 32 µg/mL in series [3]; 8 µg/mL in series [4]; 4 µg/mL in [5]; 64 to 128 µg/mL in series [6]. For the same molecule, the HC50 at 1 h in series [2] came to 32 µg/mL.
For the molecule `CCCCCCCCCCCCNC(=O)C[N+](C)(CCO)CCCCCCCCCCCC[N+](C)(CCO)CC(=O)NCCCCCCCCCCCC.[Br-].[Br-]` (stereo unspecified), the MIC is 64 µg/mL in [1]; 32 µg/mL in [3]; 32 µg/mL in series [4]; 2 to 4 µg/mL in [5]; 128 to 256 µg/mL in series [6]. For the same molecule, in [2], the 50% haemolytic concentration (HC50) at 1 h amounted to 22 µg/mL.
Turning to `CCCCCCCCCCNC(=O)C[N+](C)(CCO)CCCCCCCCCC[N+](C)(CCO)CC(=O)NCCCCCCCCCC.[Br-].[Br-]` (stereo unspecified), the MIC is 8 µg/mL in series [1]; 2 µg/mL in series [3]; 1 µg/mL in series [4]; 0.5 µg/mL in series [5]; 4 µg/mL in series [6]. The HC50 at 1 h in [2] was 18 µg/mL.
